The list is not random: actives were taken first. Their share in the collection is about 1.9%.
ROMK mod: ROMK potassium channel modulators, primary screen, cell-based, thallium flux, MLSMR library | Tet-inducible ROMK, thallium flux fluorescence; actives lie on both sides | 130,000 tested, 2% active | B-score at 10 µM | AID 1918, 2009;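 active = signal ratio slope over the read window, or its plate-corrected B-score, at least 3 SD from the plate mean, either direction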;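 note: B-score of the F/F0 ratio slope over 7 to 12 s after thallium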
Target sequence (P48048 whole entry, looked up): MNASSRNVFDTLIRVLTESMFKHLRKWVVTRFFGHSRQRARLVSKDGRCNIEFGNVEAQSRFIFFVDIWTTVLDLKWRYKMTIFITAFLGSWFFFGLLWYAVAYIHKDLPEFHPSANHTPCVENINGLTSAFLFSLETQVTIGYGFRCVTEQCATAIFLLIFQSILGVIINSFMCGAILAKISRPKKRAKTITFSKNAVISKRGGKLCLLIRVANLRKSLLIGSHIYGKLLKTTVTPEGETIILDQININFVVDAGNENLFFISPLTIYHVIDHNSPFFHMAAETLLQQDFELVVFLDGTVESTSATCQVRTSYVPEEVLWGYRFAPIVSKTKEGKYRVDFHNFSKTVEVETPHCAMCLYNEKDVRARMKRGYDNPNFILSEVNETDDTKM
MT stabilizer: microtubule stabilizers in HeLa cells, primary screen, imaging, high-content imaging; HeLa tubulin immunostaining HCS, 24 h; share of cells brighter than vehicle mean+2SD; % tubulin-high responders, % at 10 µM; 200,000 tested, 0.83% active; AID 2205, 2009;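 active = plate Z-score above 3 for both tubulin-high and condensed-nucleus cell shares, with cell loss under 80%, at 10 µM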;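 note: anti alpha tubulin signal scored within the nucleus-defined area of each cell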
b-catenin transl: modulators of beta-catenin nuclear translocation, primary screen, imaging, HeLa cells, immunofluorescence, high-content. nuclear translocation activity, % at 5 µM. 190,000 tested, 0.3% active. AID 1665, 2009;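 active = nuclear translocation activity above 50% at 5 µM, with a well cell count of 50 or more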;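 note: per-cell ratio of nuclear to cytoplasmic median beta-catenin stain intensity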
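Test system: HeLa cells, endogenous beta-catenin; Compound: single 5 µM dose plus 0.02–20 µM confirmation series; Times: compound exposure 24 h at 37°C; Signal: fluorescence imaging of beta-catenin antibody stain plus DAPI; Read-out: % activation, nuclear-to-cytoplasmic median beta-catenin signal ratio per cell.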
Large screens that a line does not name were inactive.

C=CCN1CC(O)=C(c2ccccc2)C1=N	MT stabilizer 34
COc1cc(C2Nc3ccc4ncccc4c3C3=C2C(=O)CC(C)(C)C3)cc(OC)c1O (centres undefined)	none
COc1ccc2oc(C(=O)CCC(=O)O)c(N)c2c1	none (no result: ROMK mod, b-catenin transl)
CCCCS/C(=C(/C#N)C(N)=O)c1cc2c([nH]1)CCCC2	MT stabilizer 12
COc1ccccc1NC(=S)N(Cc1ccco1)Cc1cc2cc(C)c(C)cc2[nH]c1=O	b-catenin transl 64
CN(Cc1ccccc1)C(=O)CSc1nc2cc(C(=O)N3CCC(C(N)=O)CC3)ccc2c(=O)n1-c1ccccc1	none (no result: ROMK mod, MT stabilizer)
O=C(C1CCCN(S(=O)(=O)c2cccc3nsnc23)C1)N1CCc2ccccc21 (centres undefined)	none
Cc1cccc(CN2C(=O)c3ccccc3Sc3ccc(C(=O)O)cc32)c1	none (no result: MT stabilizer)
CC1CC2(C)Oc3ccccc3CC2C(C)C1CNCCCN(C)C (centres undefined)	b-catenin transl 57
O=C(/C=C/c1c(F)cccc1Cl)NCc1ccco1	none
O=C(/C=C/c1ccncc1)c1ccc(NC(=O)c2ccccc2F)cc1	none (no result: b-catenin transl)
Cn1cc(/C=N/n2cnc3scc(-c4ccc(Cl)cc4)c3c2=O)c2ccccc21	b-catenin transl 187
COCC(=O)Nc1c(C(=O)Nc2ccccc2OC)oc2ccccc12	none (no result: ROMK mod)
CCCNC(=O)COC(=O)/C(C#N)=C/c1cc(C)n(CCC)c1C	none
CNC(=O)CN(c1cc(OCCOC)c(Cl)cc1Cl)S(=O)(=O)c1ccc(OC)cc1	MT stabilizer 16
CCCC1=C(C(=O)OCC)C(/C=C/c2ccccc2)n2ncnc2N1 (centres undefined)	MT stabilizer 45 (no result: ROMK mod, b-catenin transl)
Cc1ccc(/C=N/NC(=O)CCCOc2ccc(Cl)cc2Cl)cc1	b-catenin transl 115
[O-][n+]1onc2c3ccnnc3ccc21	none (no result: ROMK mod)
COc1ccc(/C=N/n2c(N)nc3ccccc32)cc1OC	none (no result: ROMK mod)
O=C(N/N=C/c1ccc[nH]1)c1cc(-c2cccs2)nc2ccccc12	none
CC(=O)N1CC=C2C(C#N)=C(N)C(C#N)(C#N)C(C)C2C1 (centres undefined)	none
CC(=O)C1=C(c2ccccc2)N(C(C)=O)n2c(C)nnc2S1	none
Cc1ccc(C2Oc3ccccc3C3=C2C(c2cccs2)n2ncnc2N3)cc1 (centres undefined)	MT stabilizer 32 (no result: ROMK mod)
CCN(CC)c1ccc(/C=N/Nc2nn[nH]n2)cc1	none (no result: ROMK mod, MT stabilizer)
Cc1cccc(NC(=S)NNC(=O)c2cccc([N+](=O)[O-])c2)c1	none (no result: MT stabilizer)
O=c1oc2ccccc2nc1/C=C(\O)c1ccc(Br)cc1	none (no result: MT stabilizer)
CCN1CCN(c2ncc3c(n2)CC(c2cc(OC)c(OC)c(OC)c2)CC3=O)CC1 (centres undefined)	MT stabilizer 32, b-catenin transl 141
Cc1ccc2nc(-c3ccccc3)c(-c3ccccc3)nc2c1	none
CCN1CCN(C(C)C(=O)NC2CCCCC2)CC1 (centres undefined)	none (no result: ROMK mod, MT stabilizer)
Cc1cc(C)c2cc3c(N)c(C(=O)N4CCc5ccccc5C4)sc3nc2c1	none (no result: ROMK mod)
CCCC(=O)N1CCN(c2ccc([N+](=O)[O-])c(NC(C)c3ccccc3)c2)CC1 (centres undefined)	ROMK mod -5.3
CCOc1ccccc1C(=O)Nc1ccsc1C(=O)OC	MT stabilizer 28, b-catenin transl 57
CC(C)CNC(=S)N(Cc1ccco1)Cc1cc2cc3c(cc2[nH]c1=O)OCCO3	MT stabilizer 33 (no result: ROMK mod)
COc1cccc(CN2CCN(C(=S)NCc3ccc(Cl)cc3)CC2)c1	none
COCCCN1CN(S(=O)(=O)c2cccs2)c2nc3ccccc3nc21	none (no result: MT stabilizer)
CCOCCCNC(=O)CN1C(=O)/C(=C\c2ccc(C)cc2)Sc2ccccc21	none
CC(C)CCNC(=O)NC(=O)COC(=O)/C=C/c1cc(Br)ccc1F	none
C/C(=N\NC(N)=S)C1C2C3CC4C5CC(C42)C1C53 (centres undefined)	MT stabilizer 7.4
Cc1ccc2[nH]c(=O)c(CN(Cc3ccco3)C(=O)c3cccs3)cc2c1	none (no result: b-catenin transl)
CCOC(=O)c1cc(CC)sc1NC(=O)CC1Sc2ccc(C(F)(F)F)cc2NC1=O (centres undefined)	none
COc1ccc(-c2cc(C(=O)N3CCN(c4ccccc4)CC3)c3ccccc3n2)cc1	MT stabilizer 17, b-catenin transl 113
COc1cccc(C2C=C(c3ccc(OC)cc3OC)Nc3nnnn32)c1 (centres undefined)	MT stabilizer 30 (no result: b-catenin transl)
N=C1C(c2ccccc2)=C(O)CN1CCCO	none
O=c1c2ccccc2c(C=NC2CCS(=O)(=O)C2)c(O)n1-c1ccccc1 (centres undefined)	none
O=C(CCc1nc(-c2ccccc2F)no1)Nc1ccc(Oc2ccccc2)cc1	MT stabilizer 24 (no result: ROMK mod)
Cc1nn(-c2ccccc2)c(C)c1NC(=O)Cc1cccs1	none
Clc1ccccc1-c1ncnc2ccc(Br)cc12	none
Cc1ccccc1C(=O)c1c[nH]c(C(=O)N2CCN(c3ccccc3F)CC2)c1	none
Nc1nc(-c2ccccc2)cn1N	none (no result: ROMK mod)
Cc1ccccc1Oc1nc(-c2ccccn2)nc2ccccc12	none (no result: ROMK mod, MT stabilizer)
NC1=NC(=Nc2cccc(S(N)(=O)=O)c2)c2ccccc21	none (no result: ROMK mod, MT stabilizer)
CCn1cnc2scc(-c3ccccc3)c2c1=O	none (no result: ROMK mod, b-catenin transl)
COc1ccc(N2C(=O)[C@@H]3[C@H](C2=O)[C@H](C(C)=O)N2c4ccccc4C=C[C@@H]32)cc1	none (no result: ROMK mod, MT stabilizer)
COc1ccc(C(=O)NCc2nnc(SCC(=O)Nc3nc4ccccc4s3)o2)cc1OC	none
Cc1nc(NC(=O)CN2CCC(O)(c3ccc(F)cc3)CC2)sc1C	none (no result: ROMK mod, MT stabilizer)
Cc1ccc(C(=O)c2no[n+]([O-])c2C(=O)c2ccc(C)cc2)cc1	ROMK mod -5.1
Cc1ccc(CNC(=O)C2CC3Cn4c(nc5cc(Cl)c(Cl)cc54)C3N2C)o1 (centres undefined)	none (no result: ROMK mod, MT stabilizer)
OCC(O)CN1CCCC1 (centres undefined)	none (no result: ROMK mod, MT stabilizer)
CN1CCN(NC(=S)Nc2ccc(Oc3ccccc3)cc2)CC1	none
CCc1c(C)nc2ncnn2c1Nc1ccc(C)c(C)c1	none (no result: b-catenin transl)
O=C(Nc1nc(=O)c2ccccc2s1)c1ccccc1	ROMK mod 3 (no result: b-catenin transl)
O=C(O)CCn1cc(C(=O)O)c(-c2ccccc2)n1	none (no result: ROMK mod, MT stabilizer)
Cc1ccccc1-c1ccc(/C=C2/SC(N3CCOCC3)=NC2=O)o1	none (no result: ROMK mod, MT stabilizer)
CC1CC(c2ccccc2)n2nc(NC(=O)c3ccco3)nc2N1 (centres undefined)	ROMK mod -6.6
COc1cccc(C2=CC(c3ccccc3)n3nnnc3N2)c1 (centres undefined)	MT stabilizer 32 (no result: b-catenin transl)
CS(=O)(=O)Oc1ccc(Br)cc1/C=C1/N=C(c2ccco2)OC1=O	none
O=C(Nc1ccc(N2CCN(C(=O)c3ccccc3)CC2)cc1)c1ccc([N+](=O)[O-])o1	MT stabilizer 15
Cc1ccc2nc3sc(C(=O)N4CCCc5ccccc54)c(N)c3cc2c1	MT stabilizer 28 (no result: ROMK mod)
CC(=O)Nc1ccc(C(=O)CSc2cc(C)c3cccc(C)c3n2)cc1	none (no result: ROMK mod)
CCN1CCN(C(=O)CCCCCn2c(=O)[nH]c3cc(C(=O)OC)ccc3c2=O)CC1	none (no result: ROMK mod, b-catenin transl)
c1ccc2c(CCNc3ncnc4nc[nH]c34)c[nH]c2c1	MT stabilizer 17 (no result: ROMK mod)
CC(=O)OCC(OC(C)=O)C(OC(C)=O)C(OC(C)=O)C(=O)Nc1ccccc1 (centres undefined)	none

Source: PubChem
